How the values were obtained:
Format in all cases: functional, cell-based
[1] = tested on: MCF7; assay: Cytotoxicity against human MCF7 cells assessed as growth inhibition after 48 hrs by MTT assay; settings: MCF7, 48 h
How it was run: (§1)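 Cells grown in DMEM with 10% FBS and seeded at 6 × 10^4 cells/mL. Five concentrations per compound added from DMSO, each tested in triplicate. Incubated 48 h at 37 °C under 5% CO2. MTT (4 mg/mL) added, then 4 h further incubation. Medium removed, formazan dissolved in DMSO, absorbance read at 570 nm. IC50 reported as mean ± SD of triplicate experiments. Doxorubicin served as positive control.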

[2] = tested on: AGS; assay: Cytotoxicity against human AGS cells assessed as growth inhibition after 48 hrs by MTT assay; how it was run: as §1
[3] = tested on: A549; assay: Cytotoxicity against human A549 cells assessed as growth inhibition after 48 hrs by MTT assay; settings: A549, 48 h; how it was run: as §1
[4] = tested on: HepG2; assay: Cytotoxicity against human HepG2 cells assessed as growth inhibition after 48 hrs by MTT assay; settings: HepG2, 48 h; how it was run: as §1
[5] = tested on: K562; assay: Cytotoxicity against human K562 cells assessed as growth inhibition

Row | Compound | IC50 [1] | IC50 [2] | IC50 [3] | IC50 [4] | IC50 [5]
1 | COC(=O)CC1=C(C)C2=C[C@H](OC(C)=O)[C@@]3(O)C(C)(C)CC[C@H](OC(C)=O)[C@]3(C)[C@H]2CC1=O | 2.1 µM | > 50 µM | 14.6 µM | 4.7 µM | –
2 | COC(=O)CC1=C(C)[C@@H]2[C@@H](OC(C)=O)[C@H](OC(C)=O)[C@@]3(O)C(C)(C)CC[C@H](OC(C)=O)[C@]3(C)[C@H]2CC1=O | 7.9 µM | 48.3 µM | 25.2 µM | 18.5 µM | –
3 | COC(CC1=C(C)[C@@H]2[C@@H](OC(C)=O)[C@H](OC(C)=O)[C@@]3(O)C(C)(C)CC[C@H](OC(C)=O)[C@]3(C)[C@H]2CC1=O)OC | 15.6 µM | 45.8 µM | 31.8 µM | 10.6 µM | –
4 | CC(=O)O[C@H]1CCC(C)(C)C2=CC(=O)c3c(cc4occc4c3C)[C@]21C | > 50 µM | 6.5 µM | 24.8 µM | > 50 µM | –
5 | CC(=O)O[C@H]1CCC(C)(C)[C@]2(O)[C@@H](OC(C)=O)[C@H](O)c3c(cc4occc4c3C)[C@@]12C | > 50 µM | > 50 µM | > 50 µM | > 50 µM | –
6 | CO[C@@]12C[C@H]3[C@@H](CC[C@@]4(O)C(C)(C)C[C@H](OC(C)=O)[C@H](OC(C)=O)[C@]34C)[C@@H](C)C1=CC(=O)O2 | 46.1 µM | > 50 µM | > 50 µM | > 50 µM | –
7 | C=C1C2=CC(=O)O[C@]2(OC)C[C@H]2[C@H]1[C@@H](O)C[C@@]1(O)C(C)(C)CC[C@H](OC(C)=O)[C@]21C | > 50 µM | > 50 µM | > 50 µM | 34.7 µM | –
8 | C=C1C2=CC(=O)O[C@]2(OC)C[C@H]2[C@H]1[C@@H](O)[C@H](OC(C)=O)[C@@]1(O)C(C)(C)CC[C@H](OC(C)=O)[C@]21C | > 50 µM | > 50 µM | > 50 µM | 38.9 µM | –
9 | CO[C@@]12C[C@H]3[C@@H](C[C@H](OC(C)=O)[C@@]4(O)C(C)(C)C[C@H](OC(C)=O)[C@H](OC(C)=O)[C@]34C)[C@](C)(O)C1=CC(=O)O2 | > 50 µM | 29.1 µM | > 50 µM | 47.2 µM | –
10 | CC(=O)OC1CC(C)(C)[C@]2(O)C[C@H](O)[C@H]3[C@@H](C)C4=CC(=O)O[C@]4(O)C[C@@H]3[C@@]2(C)[C@H]1OC(C)=O (stereo partly drawn) | 36.1 µM | > 50 µM | 31.9 µM | > 50 µM | –
11 | CC(=O)O[C@@H]1[C@@H]2[C@H](C=C3OC(=O)C=C3[C@@]2(C)O)[C@@]2(C)[C@@H](OC(C)=O)CCC(C)(C)[C@]2(O)[C@H]1OC(C)=O | 41.2 µM | > 50 µM | > 50 µM | > 50 µM | –
12 | CC(=O)O[C@H]1CC(C)(C)[C@]2(O)CC[C@H]3[C@@H](C)C4=CC(=O)OC4=C[C@@H]3[C@@]2(C)[C@H]1OC(C)=O | > 50 µM | > 50 µM | > 50 µM | > 50 µM | –
13 | COc1cccc2c1C(=O)c1c(O)c3c(c(O)c1C2=O)C[C@@](O)(C(=O)CO)C[C@@H]3O[C@H]1C[C@H](N)[C@H](O)[C@H](C)O1 [DOXORUBICIN] | 0.94 µM | 1.2 µM | 0.74 µM | 0.59 µM | –
14 | C#C[C@@]12O[C@]1(C=O)[C@]1(C)CC[C@H]3C(C)(C)CCC[C@]3(C)[C@H]1CC2=O [ESCOBARINE A] | – | – | – | – | 2.52 µM

From ChEMBL document CHEMBL2385012, “Caesalpins A-H, bioactive cassane-type diterpenes from the seeds of Caesalpinia minax” (J Nat Prod, 2013)
